ChEMBL document CHEMBL4145669 (J Med Chem, 2018)
Square brackets hold non-standard residues; d marks the D form. Peptide text beside a SMILES is read from it. hPhe = N[C@@H](CCc1ccccc1)C(=O)O; Nle = CCCC[C@H](N)C(=O)O

Experiments:
Melanocortin receptor 3 = Melanocortin receptor 3 (Mus musculus, UniProt P33033); assay: Antagonist activity at mouse MC3R expressed in HEK293 cells assessed as reduction in NDP-MSH-induced response incubated for 2 hrs by AlphaScreen cAMP assay based Schild analysis; format: functional, cell-based; details: read-out: pA2 (converted)
Melanocortin receptor 3, sequence (P33033 whole entry): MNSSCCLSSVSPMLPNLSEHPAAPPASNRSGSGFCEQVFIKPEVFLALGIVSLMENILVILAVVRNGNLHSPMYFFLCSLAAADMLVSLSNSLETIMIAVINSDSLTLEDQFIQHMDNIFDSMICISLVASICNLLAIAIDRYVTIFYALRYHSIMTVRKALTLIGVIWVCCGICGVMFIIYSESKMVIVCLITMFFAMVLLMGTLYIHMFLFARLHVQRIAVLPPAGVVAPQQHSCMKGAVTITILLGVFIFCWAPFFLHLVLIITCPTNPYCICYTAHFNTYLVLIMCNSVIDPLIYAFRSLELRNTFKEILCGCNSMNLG

Melanocortin receptor 4 = Melanocortin receptor 4 (Mus musculus, UniProt P56450); assay: Antagonist activity at mouse MC4R expressed in HEK293 cells assessed as reduction in NDP-MSH-induced response incubated for 2 hrs by AlphaScreen cAMP assay based Schild analysis; format: functional, cell-based; details: read-out: pA2 (converted)
Melanocortin receptor 4, sequence (P56450 whole entry): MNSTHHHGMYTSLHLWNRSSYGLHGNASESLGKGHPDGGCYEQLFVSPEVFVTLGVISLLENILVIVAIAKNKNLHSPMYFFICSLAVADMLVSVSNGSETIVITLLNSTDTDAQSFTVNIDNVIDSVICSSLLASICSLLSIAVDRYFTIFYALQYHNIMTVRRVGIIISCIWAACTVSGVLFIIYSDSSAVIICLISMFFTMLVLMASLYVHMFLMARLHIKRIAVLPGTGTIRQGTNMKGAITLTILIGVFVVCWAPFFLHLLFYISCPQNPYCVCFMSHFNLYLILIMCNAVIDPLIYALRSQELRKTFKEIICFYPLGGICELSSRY

[1] = biological target: Melanocortin receptor 4 (Mus musculus) (UniProt P56450); assay: Agonist activity at mouse MC4R expressed in HEK293 cells at 100 uM incubated for 2 hrs by AlphaScreen cAMP assay relative to untreated control; format: functional, cell-based
Melanocortin receptor 4 (Mus musculus), sequence (P56450 whole entry): as above

[2] = biological target: Melanocortin receptor 3 (Mus musculus) (UniProt P33033); assay: Agonist activity at mouse MC3R expressed in HEK293 cells at 100 uM incubated for 2 hrs by AlphaScreen cAMP assay relative to untreated control; format: functional, cell-based
Melanocortin receptor 3 (Mus musculus), sequence (P33033 whole entry): as the sequence (P33033 whole entry) above

Mus musculus = species: Mus musculus; assay: Selectivity index, ratio of pA2 for antagonist activity at mouse MC3R expressed in HEK293 cells to pA2 for antagonist activity at mouse MC4R expressed in HEK293 cells; format: cell-based
[3] = biological target: Melanocortin receptor 5 (Mus musculus) (UniProt P41149); assay: Inverse agonist activity at mouse MC5R expressed in HEK293 cells at 100 uM incubated for 2 hrs by AlphaScreen cAMP assay; format: functional, cell-based
Melanocortin receptor 5 (Mus musculus), sequence (P41149 whole entry): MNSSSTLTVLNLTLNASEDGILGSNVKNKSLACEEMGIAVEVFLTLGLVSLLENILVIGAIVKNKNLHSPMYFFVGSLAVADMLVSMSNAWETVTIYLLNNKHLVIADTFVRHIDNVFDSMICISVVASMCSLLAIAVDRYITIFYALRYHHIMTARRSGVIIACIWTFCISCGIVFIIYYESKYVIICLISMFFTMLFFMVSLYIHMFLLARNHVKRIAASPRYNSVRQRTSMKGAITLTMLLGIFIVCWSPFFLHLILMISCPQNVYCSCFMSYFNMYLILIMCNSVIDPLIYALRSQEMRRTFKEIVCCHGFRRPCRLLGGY
In short: (§1)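 In the mouse MC5R HEK293 stable line, cells in IBMX-containing stimulation buffer with anti-cAMP acceptor beads were exposed to compound at up to 100 μM for 2 h at room temperature in the dark. Donor beads/biotinylated cAMP were then added for 2 h before AlphaScreen reading. Signal was normalized to basal response to give a percent difference from basal. Duplicate wells, ≥3 independent experiments.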

Melanocortin receptor 5 = Melanocortin receptor 5 (Mus musculus, UniProt P41149); assay: Inverse agonist activity at mouse MC5R expressed in HEK293 cells incubated for 2 hrs by AlphaScreen cAMP assay; format: functional, cell-based; in short: as §1
Melanocortin receptor 5, sequence (P41149 whole entry): as above

[4] = biological target: Melanocyte-stimulating hormone receptor (Mus musculus, UniProt Q01727); assay: Agonist activity at mouse MC1R expressed in HEK293 cells incubated for 2 hrs by AlphaScreen cAMP assay; format: functional, cell-based
Melanocyte-stimulating hormone receptor, sequence (Q01727 whole entry): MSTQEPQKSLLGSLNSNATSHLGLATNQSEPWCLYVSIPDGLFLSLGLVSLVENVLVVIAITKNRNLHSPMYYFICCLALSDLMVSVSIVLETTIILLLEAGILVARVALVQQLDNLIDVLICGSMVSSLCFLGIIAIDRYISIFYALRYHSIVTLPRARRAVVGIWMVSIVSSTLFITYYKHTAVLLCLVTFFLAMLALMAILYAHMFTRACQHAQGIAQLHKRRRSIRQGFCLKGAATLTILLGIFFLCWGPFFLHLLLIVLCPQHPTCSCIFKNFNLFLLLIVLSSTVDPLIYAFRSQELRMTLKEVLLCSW
In short: (§2)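 HEK293 cells stably expressing mouse MC1R, about 90% confluent, were detached with Versene and suspended at 10,000 cells/μL in stimulation buffer (HBSS, 0.5 mM IBMX, 5 mM HEPES, 0.1% BSA, pH 7.4) with anti-cAMP acceptor beads. Compound was added for 2 h at room temperature in the dark, then donor beads/biotinylated cAMP in lysis buffer for 2 h, followed by AlphaScreen read. Doses went up to 100 μM in duplicate wells, ≥3 experiments. EC50 came from nonlinear regression, with efficacy as a percent of NDP-MSH.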

[5] = biological target: Melanocyte-stimulating hormone receptor (Mus musculus) (UniProt Q01727); assay: Agonist activity at mouse MC1R expressed in HEK293 cells at 100 uM incubated for 2 hrs by AlphaScreen cAMP assay relative to NDP-MSH; format: functional, cell-based; in short: as §2
Melanocyte-stimulating hormone receptor (Mus musculus), sequence (Q01727 whole entry, looked up): as the sequence (Q01727 whole entry) above

N=C(N)NCCC[C@@H]1NC(=O)[C@H](Cc2ccccc2)NC(=O)[C@H](Cc2ccccc2)NC(=O)[C@H](CCCNC(=N)N)NC(=O)[C@@H]2CCCN2C(=O)[C@H]2CCCN2C(=O)[C@H](Cc2ccccc2)NC(=O)[C@H](CO)NC1=O
Kb (Melanocortin receptor 3): 79.4 nM | Kb (Melanocortin receptor 4): 1 nM | Activity [1]: < 20% | Activity [2]: < 20% | Ratio (Mus musculus): 79 | Activity [3]: < 20% | EC50 (Melanocortin receptor 5): > 100000 nM | EC50 [4]: > 100000 nM | Activity [5]: < 20%

CCCC[C@@H]1NC(=O)[C@H](C)NC(=O)[C@H](CN)NC(=O)[C@H](Cc2ccccc2)NC(=O)[C@H](Cc2ccccc2)NC(=O)[C@H](CCCNC(=N)N)NC(=O)[C@@H]2CCCN2C(=O)[C@H]2CCCN2C1=O
Kb (Melanocortin receptor 3): 79.4 nM | Kb (Melanocortin receptor 4): 1 nM | Activity [1]: < 20% | Activity [2]: < 20% | Ratio (Mus musculus): 79 | Activity [3]: < 20% | EC50 (Melanocortin receptor 5): > 100000 nM | EC50 [4]: 190 nM

CCCC[C@@H]1NC(=O)[C@H](C)NC(=O)[C@H](CC(N)=O)NC(=O)[C@H](CCc2ccccc2)NC(=O)[C@H](Cc2ccccc2)NC(=O)[C@H](CCCNC(=N)N)NC(=O)[C@@H]2CCCN2C(=O)[C@H]2CCCN2C1=O
Kb (Melanocortin receptor 3): 631 nM | Kb (Melanocortin receptor 4): 2.51 nM | Activity [1]: < 20% | Activity [2]: < 20% | Ratio (Mus musculus): 250 | Activity [3]: < 20% | EC50 (Melanocortin receptor 5): > 100000 nM | EC50 [4]: > 100000 nM | Activity [5]: < 20%

N=C(N)NCCC[C@@H]1NC(=O)[C@@H]2CCCN2C(=O)[C@H]2CCCN2C(=O)[C@H](Cc2ccccc2)NC(=O)[C@H](CO)NC(=O)[C@H](CN)NC(=O)[C@H](CCc2ccccc2)NC(=O)[C@H](Cc2ccccc2)NC1=O
Kb (Melanocortin receptor 3): 63.1 nM | Kb (Melanocortin receptor 4): 0.631 nM | Activity [1]: < 20% | Activity [2]: < 20% | Ratio (Mus musculus): 120 | Activity [3]: < 20% | EC50 (Melanocortin receptor 5): > 100000 nM | Activity [5]: 40%

N=C(N)NCCC[C@@H]1NC(=O)[C@@H]2CCCN2C(=O)[C@H]2CCCN2C(=O)[C@H](Cc2ccccc2)NC(=O)[C@H](CO)NC(=O)[C@H](CC(N)=O)NC(=O)[C@H](CCc2ccccc2)NC(=O)[C@H](Cc2ccccc2)NC1=O
Kb (Melanocortin receptor 3): 316 nM | Kb (Melanocortin receptor 4): 2.51 nM | Activity [1]: < 20% | Activity [2]: < 20% | Ratio (Mus musculus): 130 | Activity [3]: < 20% | EC50 (Melanocortin receptor 5): > 100000 nM | Activity [5]: 40%

C[C@@H]1NC(=O)[C@H](CCCNC(=N)N)NC(=O)[C@H](CCc2ccccc2)NC(=O)[C@H](Cc2ccccc2)NC(=O)[C@H](CCCNC(=N)N)NC(=O)[C@@H]2CCCN2C(=O)[C@H]2CCCN2C(=O)[C@H](Cc2ccccc2)NC1=O (cyclo(RF[hPhe]RAF[dP]P))
Kb (Melanocortin receptor 3): 10 nM | Kb (Melanocortin receptor 4): 1.26 nM | Activity [1]: < 20% | Activity [2]: < 20% | Ratio (Mus musculus): 8 | Activity [3]: < 20% | EC50 (Melanocortin receptor 5): > 100000 nM | Activity [5]: 25%

N=C(N)NCCC[C@@H]1NC(=O)[C@H](CCc2ccccc2)NC(=O)[C@H](Cc2ccccc2)NC(=O)[C@H](CCCNC(=N)N)NC(=O)[C@@H]2CCCN2C(=O)[C@H]2CCCN2C(=O)[C@H](Cc2ccccc2)NC(=O)[C@H](CO)NC1=O (cyclo(RF[hPhe]RSF[dP]P))
Kb (Melanocortin receptor 3): 20 nM | Kb (Melanocortin receptor 4): 1.58 nM | Activity [1]: < 20% | Activity [2]: < 20% | Ratio (Mus musculus): 13 | Activity [3]: < 20% | EC50 (Melanocortin receptor 5): > 100000 nM | Activity [5]: 30%

CCCC[C@@H]1NC(=O)[C@H](CO)NC(=O)[C@H](CCCNC(=N)N)NC(=O)[C@H](CCc2ccccc2)NC(=O)[C@H](Cc2ccccc2)NC(=O)[C@H](CCCNC(=N)N)NC(=O)[C@@H]2CCCN2C(=O)[C@H]2CCCN2C1=O (cyclo(RF[hPhe]RS[Nle][dP]P))
Kb (Melanocortin receptor 3): 12.6 nM | Kb (Melanocortin receptor 4): 0.316 nM | Activity [1]: < 20% | Activity [2]: < 20% | Ratio (Mus musculus): 37 | Activity [3]: < 20% | EC50 (Melanocortin receptor 5): > 100000 nM | EC50 [4]: 400 nM
